# Screening results from PubChem.
# Shown are actives, neighbours in structure and some others; about 4.5% of the full set was active somewhere.
# PHOSPHO1 inh = PubChem AID 1565; recombinant PHOSPHO1, absorbance phosphatase assay; Phosphoethanolamine/phosphocholine phosphatase (Homo sapiens), Q8TCT1; actives 1.1% (n = 290,000); inhibition, % at 13.3 µM; in the data active means inhibition above about 60%
# Target sequence (Q8TCT1 whole entry, looked up): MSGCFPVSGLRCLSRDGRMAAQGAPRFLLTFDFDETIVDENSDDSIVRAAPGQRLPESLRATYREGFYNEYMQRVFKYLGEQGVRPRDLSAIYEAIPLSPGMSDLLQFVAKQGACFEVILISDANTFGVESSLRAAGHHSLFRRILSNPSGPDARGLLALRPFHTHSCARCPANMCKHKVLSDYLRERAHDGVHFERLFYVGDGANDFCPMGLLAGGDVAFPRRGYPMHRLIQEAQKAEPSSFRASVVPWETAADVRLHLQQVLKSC
# MrgX1 ag = agonists of human MrgX1 receptor, primary screen, HEK293 cells, Fluo-4 calcium flux; B-score at 10 µM; actives 0.44% (n = 310,000); AID 588627, 2011; Fluo-4 calcium fluorescence, agonist mode; hits give high values;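 active means calcium response B-score plate-corrected fluorescence ratio at least 3 library SD, with starting fluorescence B-score inside 5 SD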
#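 Material: HEK293 cells stably expressing human MrgX1 receptor | Quantity: 15,000 cells per well | Times: Cells plated overnight, dye loaded 0.5 h 37 °C, 0.5 h room temperature | Measured by: Kinetic Fluo-4 NW fluorescence of intracellular calcium | Control set: Positive and negative controls per plate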
# RGS4 block = RGS4 inhibitors, primary screen, cell-based, HEK293 M3R inducible RGS4, calcium flux. AID 463165, 2010. Regulator of G-protein signaling 4 (Homo sapiens), P49798. Fluo-4 calcium flux; hits give high values; triggered by carbachol at its EC20. B-score at 10 µM. actives 0.45% (n = 310,000);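 active means B-score, a plate-corrected calcium signal, over three deviations above library mean, with baseline fluorescence within five deviations of library mean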;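 further: RGS4 expression induced by doxycycline in cells with stable M3 receptor; B-score is computed from the integrated fluorescence ratio over baseline after carbachol; higher B-score means a larger calcium signal and so more RGS4 inhibition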
# Target sequence (P49798 whole entry, looked up): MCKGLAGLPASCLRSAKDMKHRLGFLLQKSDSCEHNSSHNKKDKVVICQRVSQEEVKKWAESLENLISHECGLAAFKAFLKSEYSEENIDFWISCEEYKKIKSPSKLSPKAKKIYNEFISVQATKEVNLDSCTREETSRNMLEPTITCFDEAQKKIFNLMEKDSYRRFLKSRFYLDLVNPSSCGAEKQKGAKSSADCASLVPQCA
# MrgX1 PAM = positive allosteric modulators of MrgX1, primary screen, HEK293 cells, Fluo-4 calcium flux | B-score at 10 µM | FDSS; hits give high values | Mas-related G-protein coupled receptor member X1 (Homo sapiens), Q96LB2 | actives 0.63% (n = 310,000);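 active means plate-corrected calcium response at least 3 library SD above typical, normal starting fluorescence, not activating the receptor alone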;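 further: compound read alongside a low EC10 to EC30 dose of BAM8-22 agonist; peak minus trough fluorescence over baseline measured at the second addition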
# RGS4 pot = RGS4 potentiators or activators, primary screen, cell-based, HEK293 M3R inducible RGS4, calcium flux; B-score at 10 µM; carbachol calcium flux Fluo4; hits give low values; actives 0.92% (n = 310,000); AID 463111, 2010;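 active means B-score of the integrated calcium signal more than 4 SD below the library mean, with starting fluorescence not abnormally high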;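 further: negative B-score means reduced calcium response which marks RGS4 activation or potentiation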
#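 test system = HEK293 cells with stable M3R and inducible RGS4 | schedule = recording 10 s baseline at 1 Hz, 100 s post-agonist | technique = Fluo4-AM (2 µM) calcium-flux fluorescence, kinetic read | measure = Agonist-evoked peak-minus-minimum fluorescence over baseline, integrated ratio, B score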
# MrgX1 antag = antagonists of human MrgX1 receptor, primary screen, HEK293 cells, Fluo-4 calcium flux | AID 588676, 2011 | BAM8-22 antagonism; hits give low values | Mas-related G-protein coupled receptor member X1 (Homo sapiens), Q96LB2 | actives 1.3% (n = 310,000) | B-score at 10 µM;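 active means calcium-response B-score plate-corrected more than 3 library SD below zero, starting fluorescence within 5 deviations, no agonist response on first addition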;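 further: peak minus trough fluorescence over baseline after final BAM8-22 challenge near maximal dose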
# RGS4 activ val = reduced carbachol calcium response, RGS4-induced M3R cells, confirmation, RGS4 activator project, cell-based, HEK293 M3R/RGS4 inducible, calcium flux, duplicate; shares compounds with RGS4 pot; carbachol calcium flux Fluo4; inhibition, % at 10 µM; actives 89% (n = 1,100);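 active means inhibition above 3 SD of the buffer control wells, cut at about 41% in these data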;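 further: signal is the integrated peak-minus-minimum Fluo4 fluorescence over baseline ratio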
# M3R Ca counter = counter-screen for RGS4 activators: effect in non-induced cells. shares compounds with RGS4 pot. HEK293 M3R non-induced RGS4, Fluo4 calcium flux; after carbachol challenge at its EC90. inhibition, % at 10 µM. actives 82% (n = 1,100);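 active means inhibition exceeding 3 SD of buffer-only control wells, cut at about 26% in these data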;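 further: percent drop in integrated peak-minus-baseline over baseline Fluo4 ratio after carbachol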
# Numbers without * were called inactive; i = inactive; · = no result given.
SMILES,PHOSPHO1 inh,MrgX1 ag,RGS4 block,MrgX1 PAM,RGS4 pot,MrgX1 antag,RGS4 activ val,M3R Ca counter
COc1cccc(CN2CCCC(C(=O)Nc3ccc(-c4cscn4)cc3)C2)c1 (stereo not drawn),51,i,i,i,-9.9*,i,92*,62*
OCC1(Cc2ccccc2Cl)CCN(C/C=C/c2ccccc2)CC1,36,i,i,i,-9.2*,i,94*,83*
Cc1nc(N2CCN(c3ccccn3)CC2)c2c(C)c(C(=O)Nc3ccccc3F)sc2n1,16,i,i,i,-7.8*,i,94*,59*
CN(CC(=O)Nc1cccc(F)c1)CC(=O)Nc1cccc(S(=O)(=O)N2CCCCCC2)c1,11,i,i,i,-7.7*,i,62*,33*
COc1ccccc1CCNC(=O)CNC(=O)Cc1cccc2ccccc12,6,i,i,i,i,i,·,·
CCOC(=O)N1CCC(N2C(=O)c3ccc(C(=O)O)cc3C2=O)CC1,-9,i,i,i,i,i,·,·
COC(=O)c1cc(NC(=O)CSc2nnc(N)s2)ccc1Cl,51,i,i,i,-14*,i,0,0
Cc1sc2cc3c(c(C(=O)c4ccccc4)[n+]2c1C)-c1cccc2cccc-3c12,16,i,i,i,-14*,i,92*,91*
O=C(O)c1ccc(-c2nc3ccccc3s2)o1,-5,i,i,i,i,i,·,·
CN1CCN(c2ccc(S(=O)(=O)N3CCCCC3)cc2NC(=O)COc2cccc(Cl)c2)CC1,·,i,i,i,i,i,·,·
N#Cc1cc2c(nc1SCc1ccccc1)CCCCC2,-1,i,i,i,-9.8*,i,82*,84*
Cc1ccc(NCc2nc3ccccc3n2C)cc1,21,i,i,i,i,i,·,·
O=C(c1ccccc1)N(Nc1ccccc1)c1ccccc1,14,i,i,i,i,i,·,·
O=C(Cc1ccccc1)NC(NC(=O)Cc1ccccc1)c1cccc([N+](=O)[O-])c1,13,i,i,i,i,i,·,·
CCOC(=O)N1CCC(NC(=O)c2cnn3c(C(F)(F)F)cc(-c4cccc(OC)c4)nc23)CC1,22,i,i,i,-8.4*,i,0,0
COc1cccc(C2C3CN(C)CC=C3C(C#N)=C(N)C2(C#N)C#N)c1OC (stereo not drawn),-24,i,i,i,-8*,i,54*,46*
CCN(CC)CCNC(=O)c1ccc2c(=O)n(C3CCCC3)c(=S)[nH]c2c1,24,i,i,i,-8.4*,i,92*,73*
Cc1ccc(C(=O)NC(=S)Nc2ccc(CN3CCCCC3)cc2)c(C)c1,44,i,i,i,-7.6*,i,82*,84*
CN(C)CCOc1ccc2ccccc2c1,16,i,i,i,i,i,·,·
O=C(CN1C(=O)/C(=C/c2ccccc2)SC1=S)NC1C=CS(=O)(=O)C1 (stereo not drawn),18,i,i,i,i,i,·,·
CC(Oc1ccccc1)C(=O)NC1CCN(Cc2ccccc2)CC1 (stereo not drawn),-10,i,i,i,-8.3*,i,80*,53*
CC(C)Oc1ccc(OCCn2c(S(=O)(=O)O)nc3c(N)ncnc32)cc1,6,i,i,i,i,i,·,·
